From paper PMC9302689 (British Journal of Clinical Pharmacology, 2022)

Key:
dogs = assay: Preclinical dog cardiovascular study; type: in vivo; details: any dose
neuronal abnormalities = assay: Preclinical test for neuronal abnormalities; type: in vivo; details: up to a HED of 3360 mg
healthy male subjects [1] = assay: NeuroCart body sway; type: in vivo, human; details: 12-hour post-dose period
Method in brief: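 Single-dose, placebo-controlled study in fasted healthy men, tested twice pre-dose and at 0.5–10 h post-dose. Anteroposterior sway was recorded with eyes closed using a Wright-type ataxiameter. Movements over 2 min were integrated and expressed in mm. Values were ln-transformed, and change from baseline over 12 h was analysed by MMRM against pooled placebo, baseline as covariate, then back-transformed.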

healthy male subjects [2] = assay: Treatment emergent adverse events; type: in vivo, human; details: for Incidence of TEAE: Dizziness / Incidence of TEAE: Dizziness postural / Incidence of TEAE: Fatigue / Incidence of TEAE: Headache / Incidence of TEAE: Nausea / Incidence of TEAE: Oropharyngeal pain / Incidence of TEAE: Presyncope / Incidence of TEAE: Pruritus / Incidence of TEAE: Somnolence / Incidence of TEAE: Vomiting: n = 8
NMDA receptor = assay: In vitro binding affinity, NMDA receptor; details: read-out: Ki, NMDA receptor; preclinical in vitro panel

Structure (SMILES): CN1CCC23CCCCC2C1Cc1ccc(C(N)=O)cc13 (stereo not drawn) [ALKS 7119, (9α, 13α)‐17‐methylmorphinan‐3‐carboxamide]
- QT intervals (dogs): No changes in QT intervals
- Potential to induce neuronal abnormalities (neuronal abnormalities): no potential to induce neuronal abnormalities
- Body sway, LSM CFB (healthy male subjects [1]; 3 mg single oral dose): −0.14 LOG mm
- Body sway, LSM CFB (healthy male subjects [1]; 10 mg single oral dose): 0.16 LOG mm
- Body sway, LSM CFB (healthy male subjects [1]; 25 mg single oral dose): −0.03 LOG mm
- Body sway, LSM CFB (healthy male subjects [1]; 50 mg single oral dose): 0.12 LOG mm
- Body sway, LSM CFB (healthy male subjects [1]; 75 mg single oral dose): −0.06 LOG mm
- Body sway, LSM CFB (healthy male subjects [1]; 100 mg single oral dose): 0.08 LOG mm
- Incidence of TEAE: Dizziness (healthy male subjects [2]; 3 mg single oral dose): 0
- Incidence of TEAE: Dizziness postural (healthy male subjects [2]; 3 mg single oral dose): 0
- Incidence of TEAE: Fatigue (healthy male subjects [2]; 3 mg single oral dose): 3
- Incidence of TEAE: Headache (healthy male subjects [2]; 3 mg single oral dose): 0
- Incidence of TEAE: Nausea (healthy male subjects [2]; 3 mg single oral dose): 0
- Incidence of TEAE: Oropharyngeal pain (healthy male subjects [2]; 3 mg single oral dose): 0
- Incidence of TEAE: Presyncope (healthy male subjects [2]; 3 mg single oral dose): 0
- Incidence of TEAE: Pruritus (healthy male subjects [2]; 3 mg single oral dose): 0
- Incidence of TEAE: Somnolence (healthy male subjects [2]; 3 mg single oral dose): 0
- Incidence of TEAE: Vomiting (healthy male subjects [2]; 3 mg single oral dose): 0
- Incidence of TEAE: Dizziness (healthy male subjects [2]; 10 mg single oral dose): 0
- Incidence of TEAE: Dizziness postural (healthy male subjects [2]; 10 mg single oral dose): 0
- Incidence of TEAE: Fatigue (healthy male subjects [2]; 10 mg single oral dose): 1
- Incidence of TEAE: Headache (healthy male subjects [2]; 10 mg single oral dose): 1
- Incidence of TEAE: Nausea (healthy male subjects [2]; 10 mg single oral dose): 0
- Incidence of TEAE: Oropharyngeal pain (healthy male subjects [2]; 10 mg single oral dose): 0
- Incidence of TEAE: Presyncope (healthy male subjects [2]; 10 mg single oral dose): 1
- Incidence of TEAE: Pruritus (healthy male subjects [2]; 10 mg single oral dose): 0
- Incidence of TEAE: Somnolence (healthy male subjects [2]; 10 mg single oral dose): 1
- Incidence of TEAE: Vomiting (healthy male subjects [2]; 10 mg single oral dose): 0
- Incidence of TEAE: Dizziness (healthy male subjects [2]; 25 mg single oral dose): 0
- Incidence of TEAE: Dizziness postural (healthy male subjects [2]; 25 mg single oral dose): 0
- Incidence of TEAE: Fatigue (healthy male subjects [2]; 25 mg single oral dose): 2
- Incidence of TEAE: Headache (healthy male subjects [2]; 25 mg single oral dose): 0
- Incidence of TEAE: Nausea (healthy male subjects [2]; 25 mg single oral dose): 0
- Incidence of TEAE: Oropharyngeal pain (healthy male subjects [2]; 25 mg single oral dose): 0
- Incidence of TEAE: Presyncope (healthy male subjects [2]; 25 mg single oral dose): 1
- Incidence of TEAE: Pruritus (healthy male subjects [2]; 25 mg single oral dose): 0
- Incidence of TEAE: Somnolence (healthy male subjects [2]; 25 mg single oral dose): 0
- Incidence of TEAE: Vomiting (healthy male subjects [2]; 25 mg single oral dose): 0
- Incidence of TEAE: Dizziness (healthy male subjects [2]; 50 mg single oral dose): 0
- Incidence of TEAE: Dizziness postural (healthy male subjects [2]; 50 mg single oral dose): 0
- Incidence of TEAE: Fatigue (healthy male subjects [2]; 50 mg single oral dose): 0
- Incidence of TEAE: Headache (healthy male subjects [2]; 50 mg single oral dose): 2
- Incidence of TEAE: Nausea (healthy male subjects [2]; 50 mg single oral dose): 1
- Incidence of TEAE: Oropharyngeal pain (healthy male subjects [2]; 50 mg single oral dose): 0
- Incidence of TEAE: Presyncope (healthy male subjects [2]; 50 mg single oral dose): 1
- Incidence of TEAE: Pruritus (healthy male subjects [2]; 50 mg single oral dose): 0
- Incidence of TEAE: Somnolence (healthy male subjects [2]; 50 mg single oral dose): 2
- Incidence of TEAE: Vomiting (healthy male subjects [2]; 50 mg single oral dose): 0
- Incidence of TEAE: Dizziness (healthy male subjects [2]; 75 mg single oral dose): 0
- Incidence of TEAE: Dizziness postural (healthy male subjects [2]; 75 mg single oral dose): 0
- Incidence of TEAE: Fatigue (healthy male subjects [2]; 75 mg single oral dose): 0
- Incidence of TEAE: Headache (healthy male subjects [2]; 75 mg single oral dose): 3
- Incidence of TEAE: Nausea (healthy male subjects [2]; 75 mg single oral dose): 3
- Incidence of TEAE: Oropharyngeal pain (healthy male subjects [2]; 75 mg single oral dose): 0
- Incidence of TEAE: Presyncope (healthy male subjects [2]; 75 mg single oral dose): 3
- Incidence of TEAE: Pruritus (healthy male subjects [2]; 75 mg single oral dose): 0
- Incidence of TEAE: Somnolence (healthy male subjects [2]; 75 mg single oral dose): 1
- Incidence of TEAE: Vomiting (healthy male subjects [2]; 75 mg single oral dose): 2
- Incidence of TEAE: Dizziness (healthy male subjects [2]; 100 mg single oral dose): 0
- Incidence of TEAE: Dizziness postural (healthy male subjects [2]; 100 mg single oral dose): 2
- Incidence of TEAE: Fatigue (healthy male subjects [2]; 100 mg single oral dose): 0
- Incidence of TEAE: Headache (healthy male subjects [2]; 100 mg single oral dose): 3
- Incidence of TEAE: Nausea (healthy male subjects [2]; 100 mg single oral dose): 3
- Incidence of TEAE: Oropharyngeal pain (healthy male subjects [2]; 100 mg single oral dose): 0
- Incidence of TEAE: Presyncope (healthy male subjects [2]; 100 mg single oral dose): 1
- Incidence of TEAE: Pruritus (healthy male subjects [2]; 100 mg single oral dose): 0
- Incidence of TEAE: Somnolence (healthy male subjects [2]; 100 mg single oral dose): 2
- Incidence of TEAE: Vomiting (healthy male subjects [2]; 100 mg single oral dose): 1
- Incidence of TEAE: Dizziness (healthy male subjects [2]; 125 mg single oral dose): 1
- Incidence of TEAE: Dizziness postural (healthy male subjects [2]; 125 mg single oral dose): 0
- Incidence of TEAE: Fatigue (healthy male subjects [2]; 125 mg single oral dose): 0
- Incidence of TEAE: Headache (healthy male subjects [2]; 125 mg single oral dose): 2
- Incidence of TEAE: Nausea (healthy male subjects [2]; 125 mg single oral dose): 2
- Incidence of TEAE: Oropharyngeal pain (healthy male subjects [2]; 125 mg single oral dose): 0
- Incidence of TEAE: Presyncope (healthy male subjects [2]; 125 mg single oral dose): 0
- Incidence of TEAE: Pruritus (healthy male subjects [2]; 125 mg single oral dose): 1
- Incidence of TEAE: Somnolence (healthy male subjects [2]; 125 mg single oral dose): 0
- Incidence of TEAE: Vomiting (healthy male subjects [2]; 125 mg single oral dose): 0
- Incidence of TEAE: Dizziness (healthy male subjects [2]; 150 mg single oral dose): 1
- Incidence of TEAE: Dizziness postural (healthy male subjects [2]; 150 mg single oral dose): 0
- Incidence of TEAE: Fatigue (healthy male subjects [2]; 150 mg single oral dose): 1
- Incidence of TEAE: Headache (healthy male subjects [2]; 150 mg single oral dose): 2
- Incidence of TEAE: Nausea (healthy male subjects [2]; 150 mg single oral dose): 5
- Incidence of TEAE: Oropharyngeal pain (healthy male subjects [2]; 150 mg single oral dose): 0
- Incidence of TEAE: Presyncope (healthy male subjects [2]; 150 mg single oral dose): 3
- Incidence of TEAE: Pruritus (healthy male subjects [2]; 150 mg single oral dose): 0
- Incidence of TEAE: Somnolence (healthy male subjects [2]; 150 mg single oral dose): 1
- Incidence of TEAE: Vomiting (healthy male subjects [2]; 150 mg single oral dose): 1
- Incidence of TEAE: Dizziness (healthy male subjects [2]; 175 mg single oral dose): 0
- Incidence of TEAE: Dizziness postural (healthy male subjects [2]; 175 mg single oral dose): 0
- Incidence of TEAE: Fatigue (healthy male subjects [2]; 175 mg single oral dose): 0
- Incidence of TEAE: Headache (healthy male subjects [2]; 175 mg single oral dose): 0
- Incidence of TEAE: Nausea (healthy male subjects [2]; 175 mg single oral dose): 5
- Incidence of TEAE: Oropharyngeal pain (healthy male subjects [2]; 175 mg single oral dose): 0
- Incidence of TEAE: Presyncope (healthy male subjects [2]; 175 mg single oral dose): 4
- Incidence of TEAE: Pruritus (healthy male subjects [2]; 175 mg single oral dose): 0
- Incidence of TEAE: Somnolence (healthy male subjects [2]; 175 mg single oral dose): 1
- Incidence of TEAE: Vomiting (healthy male subjects [2]; 175 mg single oral dose): 0
- Incidence of TEAE: Dizziness (healthy male subjects [2]; 200 mg single oral dose): 2
- Incidence of TEAE: Dizziness postural (healthy male subjects [2]; 200 mg single oral dose): 0
- Incidence of TEAE: Fatigue (healthy male subjects [2]; 200 mg single oral dose): 1
- Incidence of TEAE: Headache (healthy male subjects [2]; 200 mg single oral dose): 3
- Incidence of TEAE: Nausea (healthy male subjects [2]; 200 mg single oral dose): 3
- Incidence of TEAE: Oropharyngeal pain (healthy male subjects [2]; 200 mg single oral dose): 0
- Incidence of TEAE: Presyncope (healthy male subjects [2]; 200 mg single oral dose): 1
- Incidence of TEAE: Pruritus (healthy male subjects [2]; 200 mg single oral dose): 2
- Incidence of TEAE: Somnolence (healthy male subjects [2]; 200 mg single oral dose): 1
- Incidence of TEAE: Vomiting (healthy male subjects [2]; 200 mg single oral dose): 0
- Subjects reporting TEAEs (healthy male subjects [2]; all ALKS 7119 doses, 51 of 80 subjects (placebo 40%)): 64%
- Ki (NMDA receptor): 7.44 µM
